The source of these data is ChEMBL document CHEMBL1128288, “7-Azetidinylquinolones as antibacterial agents. 3. Synthesis, properties and structure-activity relationships of the stereoisomers containing a 7-(3-amino-2-methyl-1-azetidinyl) moiety” (J Med Chem, 1995).

Converted amounts (≈) assume the structure as drawn.

The test system of one series is Bacillus cereus. Nature of the series: In vitro antibacterial activity measured as minimum inhibitory concentration was evaluated on Bacillus cereus ATCC 11778 (Bc). Conditions: Bacillus cereus, ATCC 11778; read-out: MIC. The series is classed as functional. In a few lines:
(§1)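 Serial 2-fold agar dilution in Mueller Hinton medium, run side by side with reference quinolones. Inoculum 10^5 cfu/mL; compound range 0.007–16 µg/mL.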

The test system of series [1] is Pseudomonas aeruginosa. Nature of the series: In vivo efficacy as ED50 against Pseudomonas aeruginosa HS-116 by oral administration in mice. As to conditions: Pseudomonas aeruginosa, po; read-out: ED50. The series is classed as functional. In short, it runs like this: (§2)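 Mice, 4 groups of 10, infected intraperitoneally with slightly more than the LD100 of the organism. A single oral dose was given immediately after infection, with four doses (one per group) chosen from in vitro activity. Survival was scored after one week. ED50 (total dose, mg/kg, protecting 50%) was interpolated among group survival rates.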

The subject of series [2] is Pseudomonas aeruginosa. Nature of the series: In vitro antibacterial activity measured as minimum inhibitory concentration was evaluated on Pseudomonas aeruginosa ATCC 10145 (Pa). Type of series: functional. As to conditions: Pseudomonas aeruginosa, ATCC 10145; read-out: MIC. In a few lines: as §1
The next series concerns Bacillus subtilis. Nature of the series: In vitro antibacterial activity measured as minimum inhibitory concentration was evaluated on Bacillus subtilis ATCC 6633(Bs). The series is classed as functional. As to conditions: Bacillus subtilis, ATCC 6633; read-out: MIC. In short, it runs like this: as §1
The test system of series [3] is Staphylococcus aureus. Kind of series: In vivo efficacy as ED50 against Staphylococcus aureus HS-93 by oral administration in mice. Type of series: functional. Conditions: Staphylococcus aureus, po; read-out: ED50. In a few lines:
as §2

The test system of a further series is Enterococcus faecalis. Nature of the series: In vitro antibacterial activity measured as minimum inhibitory concentration was evaluated on Streptococcus faecalis ATCC 10541 (Sf). The series is classed as functional. Conditions: Enterococcus faecalis, ATCC 10541; read-out: MIC. In a few lines:
as §1

The test system of the next series is Klebsiella pneumoniae. Nature of the series: In vitro antibacterial activity measured as minimum inhibitory concentration was evaluated on klebsiella pneumoniae ATCC 10031 (Kp). As to conditions: Klebsiella pneumoniae, ATCC 10031; read-out: MIC. The series is classed as functional. In a few lines: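 Serial 2-fold agar dilution in Mueller Hinton medium, run side by side with reference quinolones.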

For series [4] the following is noted: mouse, in vivo, po, 50 mg/kg.
The subject of series [5] is Escherichia coli. Nature of the series: In vivo efficacy as ED50 against Escherichia coli HM-42 by oral administration in mice. Type of series: functional. Conditions: Escherichia coli, po; read-out: ED50. In a few lines:
as §2

The subject of a further series is Morganella morganii. Kind of series: In vitro antibacterial activity measured as minimum inhibitory concentration was evaluated on morganella morganii ATCC 8019 (Mm). The series is classed as functional. As to conditions: Morganella morganii, ATCC 8019; read-out: MIC. In a few lines: as §1
For series [6], the system named is Staphylococcus aureus. Nature of the series: In vitro antibacterial activity measured as minimum inhibitory concentration was evaluated on Staphylococcus aureus ATCC 25178 (Sa). As to conditions: Staphylococcus aureus, ATCC 25178; read-out: MIC. Type of series: functional. In short, it runs like this: as §1
In series [7] the test system is Escherichia coli. Nature of the series: In vitro antibacterial activity measured as minimum inhibitory concentration, was evaluated on Escherichia coli ATCC 23559(Ec). The series is classed as functional. As to conditions: Escherichia coli, ATCC 23559; read-out: MIC. In short, it runs like this:
as §1

A further series concerns Proteus vulgaris. Nature of the series: In vitro antibacterial activity measured as minimum inhibitory concentration was evaluated on proteus vulgaris ATCC 8427 (Pv). The series is classed as functional. As to conditions: Proteus vulgaris, ATCC 8427; read-out: MIC. In a few lines:
as §1

Another series relates to Enterobacter cloacae. Kind of series: In vitro antibacterial activity measured as minimum inhibitory concentration, was evaluated on Enterobacter cloacae ATCC 23355 (Ecl). The series is classed as functional. Conditions: Enterobacter cloacae, ATCC 23355; read-out: MIC.
Series [8] has as its system Staphylococcus epidermidis. Nature of the series: In vitro antibacterial activity measured as minimum inhibitory concentration was evaluated on Staphylococcus epidermidis ATCC 155-1 (Se). Type of series: functional. Conditions: Staphylococcus epidermidis, ATCC 155-1; read-out: MIC. In a few lines:
as §1

Turning to `C[C@@H]1[C@@H](N)CN1c1cc2c(cc1F)c(=O)c(C(=O)O)cn2-c1ccc(F)cc1F`, the MIC with Bacillus cereus amounted to 0.5 µg/mL (≈ 1.24 µM); with Pseudomonas aeruginosa [2], 8 µg/mL (≈ 19.8 µM); in the series with Bacillus subtilis it was 0.25 µg/mL (≈ 0.62 µM); in the series with Enterococcus faecalis, 4 µg/mL (≈ 9.92 µM); with Klebsiella pneumoniae it was 0.25 µg/mL (≈ 0.62 µM); with Morganella morganii it was 1 µg/mL (≈ 2.48 µM). The minimal inhibitory concentration (MIC) was 0.25 µg/mL (≈ 0.62 µM) with Staphylococcus aureus [6]; 0.5 µg/mL (≈ 1.24 µM) in the series with Escherichia coli [7]; 2 µg/mL (≈ 4.96 µM) in the series with Proteus vulgaris; 1 µg/mL (≈ 2.48 µM) in the series with Enterobacter cloacae; 0.25 µg/mL (≈ 0.62 µM) in [8]. The ED50 in the series with Pseudomonas aeruginosa [1] worked out at 90 mg/kg; with Staphylococcus aureus [3] it was 16.1 mg/kg; with Escherichia coli [5] it was 10 mg/kg. This molecule also yielded an AUC in [4] of 35900 ng·h/mL.
`C[C@H]1COc2c(N3CC(C)(N)C3)c(F)cc3c(=O)c(C(=O)O)cn1c23`: the MIC with Bacillus cereus stood at 0.25 µg/mL (≈ 0.72 µM); in the series on Pseudomonas aeruginosa [2], 0.5 µg/mL (≈ 1.44 µM); in the series on Bacillus subtilis it was 0.015 µg/mL (≈ 0.0432 µM); in the series with Enterococcus faecalis, 0.5 µg/mL (≈ 1.44 µM); in the series with Klebsiella pneumoniae it was 0.015 µg/mL (≈ 0.0432 µM); in the series on Morganella morganii, 0.015 µg/mL (≈ 0.0432 µM). In addition, the MIC in the series with Staphylococcus aureus [6] came to 0.25 µg/mL (≈ 0.72 µM); in the series with Escherichia coli [7] it was 0.015 µg/mL (≈ 0.0432 µM); in the series with Proteus vulgaris, 0.25 µg/mL (≈ 0.72 µM); in the series on Enterobacter cloacae, 0.015 µg/mL (≈ 0.0432 µM); in series [8], 0.12 µg/mL (≈ 0.345 µM). In addition, the ED50 with Pseudomonas aeruginosa [1] amounted to 121 mg/kg; with Staphylococcus aureus [3], 19.1 mg/kg; with Escherichia coli [5], 6.7 mg/kg. Also, the AUC in series [4] was found to be 8500 ng·h/mL.
Take `C[C@@H]1[C@@H](N)CN1c1nc2c(cc1F)c(=O)c(C(=O)O)cn2C1CC1`: the MIC was found to be 0.25 µg/mL (≈ 0.752 µM) with Bacillus cereus; 2 µg/mL (≈ 6.02 µM) in the series on Pseudomonas aeruginosa [2]; 0.06 µg/mL (≈ 0.181 µM) in the series on Bacillus subtilis; 2 µg/mL (≈ 6.02 µM) in the series with Enterococcus faecalis; 0.06 µg/mL (≈ 0.181 µM) with Klebsiella pneumoniae; 0.25 µg/mL (≈ 0.752 µM) in the series on Morganella morganii. Moreover, the MIC in the series with Staphylococcus aureus [6] worked out at 0.5 µg/mL (≈ 1.5 µM); with Escherichia coli [7], 0.12 µg/mL (≈ 0.361 µM); in the series on Proteus vulgaris it was 0.5 µg/mL (≈ 1.5 µM); with Enterobacter cloacae it was 0.12 µg/mL (≈ 0.361 µM); in series [8] it was 0.25 µg/mL (≈ 0.752 µM). In series [4], the AUC is 22300 ng·h/mL.
Take `C[C@@H]1[C@@H](N)CN1c1c(F)c(N)c2c(=O)c(C(=O)O)cn(C3CC3)c2c1F`: the MIC with Bacillus cereus is 0.015 µg/mL (≈ 0.0412 µM); in the series with Pseudomonas aeruginosa [2] it was 0.12 µg/mL (≈ 0.329 µM); with Bacillus subtilis, 0.015 µg/mL (≈ 0.0412 µM); with Enterococcus faecalis, 0.12 µg/mL (≈ 0.329 µM); in the series on Klebsiella pneumoniae, 0.015 µg/mL (≈ 0.0412 µM); with Morganella morganii, 0.015 µg/mL (≈ 0.0412 µM). Moreover, the MIC worked out at 0.015 µg/mL (≈ 0.0412 µM) with Staphylococcus aureus [6]; 0.015 µg/mL (≈ 0.0412 µM) in the series with Escherichia coli [7]; 0.06 µg/mL (≈ 0.165 µM) in the series with Proteus vulgaris; 0.015 µg/mL (≈ 0.0412 µM) with Enterobacter cloacae; 0.015 µg/mL (≈ 0.0412 µM) in [8]. For the same molecule, the ED50 is 96 mg/kg with Pseudomonas aeruginosa [1], 11.4 mg/kg with Staphylococcus aureus [3] and 4.1 mg/kg in the series on Escherichia coli [5]. In series [4], this molecule showed an AUC of 11400 ng·h/mL.
Turning to `CCn1cc(C(=O)O)c(=O)c2cc(F)c(N3C[C@H](N)[C@H]3C)c(F)c21`, the minimum inhibitory concentration (MIC) in the series with Bacillus cereus was 0.25 µg/mL (≈ 0.741 µM); with Pseudomonas aeruginosa [2], 2 µg/mL (≈ 5.93 µM); in the series on Bacillus subtilis, 0.12 µg/mL (≈ 0.356 µM); with Enterococcus faecalis, 2 µg/mL (≈ 5.93 µM); in the series on Klebsiella pneumoniae, 0.06 µg/mL (≈ 0.178 µM); in the series with Morganella morganii, 0.12 µg/mL (≈ 0.356 µM). For the same molecule, the MIC in the series on Staphylococcus aureus [6] was found to be 0.25 µg/mL (≈ 0.741 µM); with Escherichia coli [7] it was 0.12 µg/mL (≈ 0.356 µM); with Proteus vulgaris it was 0.5 µg/mL (≈ 1.48 µM); in the series with Enterobacter cloacae, 0.12 µg/mL (≈ 0.356 µM); in series [8], 0.25 µg/mL (≈ 0.741 µM). Also, the ED50 was found to be 60 mg/kg in the series on Pseudomonas aeruginosa [1], 5.9 mg/kg in the series on Staphylococcus aureus [3] and 3.9 mg/kg in the series on Escherichia coli [5]. This molecule also gave an AUC in series [4] of 21000 ng·h/mL.
`C[C@@H]1[C@@H](N)CN1c1nc2c(cc1F)c(=O)c(C(=O)O)cn2-c1ccc(F)cc1F`: the MIC came out at 0.5 µg/mL (≈ 1.24 µM) in the series with Bacillus cereus; 8 µg/mL (≈ 19.8 µM) in the series with Pseudomonas aeruginosa [2]; 0.25 µg/mL (≈ 0.618 µM) in the series with Bacillus subtilis; 4 µg/mL (≈ 9.89 µM) in the series on Enterococcus faecalis; 0.25 µg/mL (≈ 0.618 µM) with Klebsiella pneumoniae; 1 µg/mL (≈ 2.47 µM) in the series on Morganella morganii. For the same molecule, the MIC was found to be 0.5 µg/mL (≈ 1.24 µM) with Staphylococcus aureus [6]; 0.5 µg/mL (≈ 1.24 µM) with Escherichia coli [7]; 2 µg/mL (≈ 4.95 µM) in the series on Proteus vulgaris; 1 µg/mL (≈ 2.47 µM) in the series with Enterobacter cloacae; 0.5 µg/mL (≈ 1.24 µM) in [8]. Besides, the ED50 in the series on Pseudomonas aeruginosa [1] stood at 400 mg/kg; in the series with Staphylococcus aureus [3], 8.6 mg/kg; with Escherichia coli [5], 10.3 mg/kg. For the same molecule, the AUC in series [4] was 28300 ng·h/mL.

What is called MIC is the lowest concentration that inhibits growth of the organism. By ED50 is commonly meant the midpoint of the dose-response relation. For orientation: AUC means the area under the concentration-time curve, a measure of exposure.
